This note sets out measurements from ChEMBL document CHEMBL1764975, “A new DNA gyrase inhibitor subclass of the cyclothialidine family based on a bicyclic dilactam-lactone scaffold. Synthesis and antibacterial properties” (J Med Chem, 2011).

In experiment [1] the test system is Staphylococcus aureus. The experiment is described as follows: (§1) Antimicrobial activity against Staphylococcus aureus Smith after 18 hrs by agar dilution method. It is filed as functional. Put shortly: (§2)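 Agar dilution on Mueller-Hinton medium, inoculum 10⁴ CFU/spot; MIC is the minimum inhibitory concentration against the named strain.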
Experiment [2] has as its system Escherichia coli. The experiment is described as follows: Inhibition of Escherichia coli DNA gyrase A2B2 complex after 30 mins by supercoiling assay.
Experiment [3] relates to Staphylococcus aureus. In words: Antimicrobial activity against Staphylococcus aureus Smith infected in iv dosed septicaemia Swiss albino mouse model after 4 days. Type of experiment: functional. Conditions: 96 h. The method, boiled down: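 Septicaemia model in mice infected with S. aureus Smith, compound given iv. In experiments with 0-1 survivors among 5-10 control mice, ED₅₀ (mg/kg) taken as lowest dose giving 3-5 survivors out of 5 infected mice.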

The subject of experiment [4] is Escherichia coli. In words: Antimicrobial activity against Escherichia coli 25922 after 18 hrs by agar dilution method. It is filed as functional. Conditions: Escherichia coli, 25922, 18 h. Put shortly:
as §2

The test system of experiment [5] is Enterococcus faecalis. The experiment is described as follows: Antimicrobial activity against multidrug-resistant Enterococcus faecalis after 18 hrs by agar dilution method. Type of experiment: functional. The method, boiled down: (§3)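 Agar dilution on Mueller-Hinton agar, inoculum 10⁴ CFU/spot, against panels of multiresistant clinical strains (S. aureus 11, E. faecalis 16, E. faecium 23). MIC_50/90 in μg/mL taken as the minimum concentration inhibiting at least 50% or 90% of the strains tested.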
A general note: In agar dilution the substance is mixed into plates at graded concentrations.

Experiment [6] has as its system Staphylococcus aureus. The experiment is described as follows: Antimicrobial activity against multidrug-resistant Staphylococcus aureus after 18 hrs by agar dilution method. Type of experiment: functional. The method, boiled down:
as §3

A further experiment concerns Streptococcus pyogenes. The experiment is described as follows: Antimicrobial activity against Streptococcus pyogenes b15 after 18 hrs by agar dilution method. Type of experiment: functional. Conditions: b15, 18 h. Put shortly:
as §2

Experiment [7] concerns Stenotrophomonas maltophilia. The experiment is described as follows: Antimicrobial activity against Xanthomonas maltophilia IAC 739 after 18 hrs by agar dilution method. The settings on record: IAC 739, 18 h. It is filed as functional. Put shortly:
as §2

For another experiment, the system named is Enterococcus faecium. The experiment is described as follows: Antimicrobial activity against multidrug-resistant Enterococcus faecium after 18 hrs by agar dilution method. Type of experiment: functional. Put shortly:
as §3

For experiment [8], the system named is Staphylococcus aureus. The experiment is described as §1. Type of experiment: functional. The method, boiled down:
as §2
The source holds these as a separate data set.

Experiment [9] relates to Staphylococcus aureus. In words: Antimicrobial activity against Staphylococcus aureus ATCC 25923 after 18 hrs by agar dilution method. Type of experiment: functional. Conditions: ATCC 25923, 18 h. Put shortly:
as §2

Experiment [10] deals with Staphylococcus epidermidis. In words: Antimicrobial activity against Staphylococcus epidermidis 16/2 after 18 hrs by agar dilution method. Type of experiment: functional. Conditions: 16/2, 18 h. The method, boiled down: as §2
Experiment [11] concerns Enterococcus faecalis. The experiment is described as follows: Antimicrobial activity against Enterococcus faecalis 6 after 18 hrs by agar dilution method. The settings on record: Enterococcus faecalis, 6, 18 h.

Converted amounts (≈) assume the structure as drawn.

The MIC is the lowest concentration that inhibits growth of the organism. Read a low MIC as a more susceptible organism. Regarding `COCc1noc([C@@H]2CSCc3c(O)cc(OC)c(Br)c3C(=O)OCC(=O)NCC(=O)N2)n1`, the MIC against Staphylococcus aureus [1] was found to be 8 µg/mL (≈ 14.7 µM). The compound also showed an MNEC in the experiment with Escherichia coli [2] of 0.05 µg/mL.
Compound `COc1cc(O)c2c(c1Br)C(=O)O[C@H](c1ccccc1)C(=O)NCC(=O)N[C@H](c1nc(C)no1)CSC2` registered an MIC with Staphylococcus aureus [1] above 64 µg/mL. Besides, the MNEC with Escherichia coli [2] is 0.2 µg/mL.
For orientation: ED50 means the dose at which the effect has come halfway, by size or by number of responders. A lower ED50 goes with greater potency. In the experiment on Staphylococcus aureus [1], `COc1cc(O)c2c(c1C)C(=O)OCCCCC(=S)N[C@H](c1nc(CO)no1)CSC2` yielded an MIC of 0.25 µg/mL (≈ 0.535 µM). This compound had an MNEC with Escherichia coli [2] of 0.001 µg/mL. The same compound came in with an ED50 in the experiment on Staphylococcus aureus [3] of 25 mg/kg.
Turning to `COc1cc(O)c2c(c1Br)C(=O)OCCN(C(=O)C1CC1)CC(=O)N[C@H](c1nc(C)no1)CSC2`, 8 µg/mL (≈ 14 µM) was the least that counted as inhibitory with Staphylococcus aureus [1] (MIC). Besides, the MNEC with Escherichia coli [2] was determined as 0.1 µg/mL.
For orientation: MIC50 means an inhibitory concentration at the 50% level, which refers to growth in some studies and to a panel of isolates in others. Lower therefore signals higher susceptibility. One may read the MIC90 as an inhibitory concentration at the 90% level, which refers to growth in some studies and to a panel of isolates in others. As for `CN[C@H](CC(C)C)C(=O)N[C@H]1C(=O)N[C@@H](CC(N)=O)C(=O)N[C@H]2C(=O)N[C@H]3C(=O)N[C@H](C(=O)N[C@H](C(=O)O)c4cc(O)cc(O)c4-c4cc3ccc4O)[C@H](O)c3ccc(c(Cl)c3)Oc3cc2cc(c3O[C@@H]2O[C@H](CO)[C@@H](O)[C@H](O)[C@H]2O[C@H]2C[C@](C)(N)[C@H](O)[C@H](C)O2)Oc2ccc(cc2Cl)[C@H]1O` [VANCOMYCIN], the MIC in the experiment on Escherichia coli [4] is above 64 µg/mL; in the experiment on Streptococcus pyogenes it was 1 µg/mL (≈ 0.69 µM); in [7], above 64 µg/mL. In addition, the values for the MIC50 against Enterococcus faecalis [5], in the experiment on Staphylococcus aureus [6] and against Enterococcus faecium were 2 µg/mL (≈ 1.38 µM), 2 µg/mL (≈ 1.38 µM) and 256 µg/mL (≈ 177 µM), respectively. In addition, the MIC90 with Enterococcus faecalis [5] is 256 µg/mL (≈ 177 µM); against Staphylococcus aureus [6], 4 µg/mL (≈ 2.76 µM); in the experiment with Enterococcus faecium it was above 256 µg/mL. The compound also displayed an ED50 in the experiment on Staphylococcus aureus [3] of 1.5 mg/kg.
Turning to `COc1cc(O)c2c(c1Br)C(=O)OCC(=O)NCC(=S)N[C@H](c1nc(CNC(C)C)no1)CSC2.Cl`, the MIC with Staphylococcus aureus [8] is 0.5 µg/mL; in the experiment on Escherichia coli [4] it was above 64 µg/mL; against Staphylococcus aureus [1] it was 0.5 µg/mL; with Staphylococcus aureus [9], 1 µg/mL; in experiment [10], below 0.12 µg/mL; with Streptococcus pyogenes, 0.25 µg/mL. The values for the MIC (in [7]; with Enterococcus faecalis [11]) were 16 µg/mL and 0.25 µg/mL, respectively. Moreover, the MNEC with Escherichia coli [2] was 0.02 µg/mL. Moreover, the ED50 in the experiment with Staphylococcus aureus [3] was determined as 12 mg/kg.
Take `COc1cc(O)c2c(c1Br)C(=O)OCC(=S)NCC(=S)N[C@H](c1nc(C)no1)CSC2`: in the experiment with Staphylococcus aureus [1], the MIC came out at 1 µg/mL (≈ 1.83 µM). In the experiment with Escherichia coli [2], this compound came in with an MNEC of 0.2 µg/mL.
Turning to `COc1cc(O)c2c(c1Br)C(=O)O[C@H](C)C(=O)NCC(=S)N[C@H](c1nc(C)no1)CSC2`, the MIC against Staphylococcus aureus [1] came out at 0.5 µg/mL (≈ 0.917 µM). This compound also registered an MNEC with Escherichia coli [2] of 0.2 µg/mL. Moreover, the ED50 with Staphylococcus aureus [3] was above 12.5 mg/kg.
In the experiment on Staphylococcus aureus [1], `COc1cc(O)c2c(c1C)C(=O)OC[C@@H](CO)CCC(=O)N[C@H](c1nc(C)no1)CSC2` had a minimum inhibitory concentration (MIC) of 64 µg/mL (≈ 137 µM). Moreover, the MNEC in the experiment on Escherichia coli [2] is 0.1 µg/mL.
`COc1cc(O)c2c(c1C)C(=O)O[C@H](CO)CCCC(=S)N[C@H](c1nc(CO)no1)CSC2`: the MIC against Staphylococcus aureus [1] is 10 µg/mL (≈ 20.1 µM). Also, in the experiment with Escherichia coli [2], the MNEC turned out to be 0.01 µg/mL.
Take `COc1cc(O)c2c(c1Br)C(=O)OCC(=O)NCC(=O)N[C@H](c1nc(CN)no1)CSC2.Cl`: the minimal inhibitory concentration (MIC) in the experiment on Staphylococcus aureus [1] is 32 µg/mL. Besides, in the experiment on Escherichia coli [2], the MNEC turned out to be 0.1 µg/mL.
As to `COc1cc(O)c2c(c1Br)C(=O)OCCCCC(=S)N[C@H](c1nc(CN)no1)CSC2.Cl`, in the experiment with Staphylococcus aureus [1], inhibition of growth (MIC) required 0.5 µg/mL. The compound also displayed an MNEC with Escherichia coli [2] of 0.05 µg/mL. Also, in the experiment with Staphylococcus aureus [3], it took a dose of 12.5 mg/kg to reach the 50% effect level (ED50).
For the compound `COC(=O)[C@@H]1CSCc2c(O)cc(OC)c(C)c2C(=O)OCCOCC(=S)N1`, the lowest concentration to inhibit growth in the experiment with Staphylococcus aureus [1] (MIC) was 2.37 µg/mL (≈ 5.52 µM). This compound also displayed an MNEC in the experiment with Escherichia coli [2] of 0.1 µg/mL.
For `COc1cc(O)c2c(c1Br)C(=O)OCC(=O)N(C)CC(=S)N[C@H](c1nc(C)no1)CSC2` the same measures were 0.5 µg/mL (≈ 0.917 µM) and 0.05 µg/mL.
Turning to `COc1cc(O)c2c(c1Br)C(=O)OCCNCC(=O)N[C@H](c1nc(C)no1)CSC2.Cl`, in the experiment with Staphylococcus aureus [1], it took 1 µg/mL to inhibit growth (MIC). This compound also had an MNEC with Escherichia coli [2] of 0.01 µg/mL. In the experiment with Staphylococcus aureus [3], this compound had an ED50 of 25 mg/kg.
Take `COc1cc(O)c2c(c1C)C(=O)OCC(=S)NCC(=S)N[C@H](c1nc(C)no1)CSC2`: the MIC in the experiment on Staphylococcus aureus [1] turned out to be 0.5 µg/mL (≈ 1.04 µM). The compound also registered an MNEC in the experiment with Escherichia coli [2] of 0.002 µg/mL.
For `COc1cc(O)c2c(c1Br)C(=O)OCCN(C(C)=O)CC(=O)N[C@H](c1nc(C)no1)CSC2` the same measures were 16 µg/mL (≈ 29.4 µM) and 0.01 µg/mL.
In turn, `COc1cc(O)c2c(c1C)C(=O)OC[C@H](CO)CCC(=S)N[C@H](c1nc(C)no1)CSC2` registered an MIC with Staphylococcus aureus [1] of 0.5 µg/mL (≈ 1.04 µM). The compound further gave an MNEC in the experiment with Escherichia coli [2] of 0.002 µg/mL. The ED50 in the experiment on Staphylococcus aureus [3] is 12.5 mg/kg.
In turn, `COc1cc(O)c2c(c1Br)C(=O)OCC(=O)NCC(=O)N[C@H](c1nc(CNC(C)C)no1)CSC2.Cl` gave an MIC against Staphylococcus aureus [1] of 16 µg/mL. For the same compound, the MNEC in the experiment with Escherichia coli [2] was determined as 0.02 µg/mL.
For `COc1cc(O)c2c(c1C)C(=O)O[C@H](CO)CCCC(=S)N[C@H](c1nc(CN)no1)CSC2` the same measures were 32 µg/mL (≈ 64.4 µM) and 0.005 µg/mL.
As to `COc1cc(O)c2c(c1Br)C(=O)OCC(=O)NCC(=S)N[C@H](c1nc(CN)no1)CSC2.Cl`, in the experiment on Staphylococcus aureus [1], the MIC stood at 1 µg/mL. The MNEC in the experiment with Escherichia coli [2] came to 0.05 µg/mL. Moreover, in the experiment with Staphylococcus aureus [3], the ED50 is above 12 mg/kg.
